Experimental data from ChEMBL document CHEMBL1140685, “Synthesis and antitrichinellosis activity of some bis(benzimidazol-2-yl)amines” (2007).

Tests used:
Format in all cases: functional
Trichinella spiralis [1] = assay: Antitrichinellosis activity against Trichinella spiralis larvae at 50 ug/ml after 24 hrs by Campbell's method
How it was run: (§1)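 Encapsulated T. spiralis larvae were held at 150 per 1 ml physiological solution with compound dissolved in DMSO–water. Incubation was at 37 °C in a humid thermostatted chamber. Larval vitality was scored by stereomicroscope at 24 and 48 h after treatment.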

Trichinella spiralis [2] = assay: Antitrichinellosis activity against Trichinella spiralis larvae at 100 ug/ml after 24 hrs by Campbell's method; how it was run: as §1
Trichinella spiralis [3] = assay: Antitrichinellosis activity against Trichinella spiralis larvae at 200 ug/ml after 24 hrs by Campbell's method; how it was run: as §1
Trichinella spiralis [4] = assay: Antitrichinellosis activity against Trichinella spiralis larvae at 50 ug/ml after 48 hrs by Campbell's method; how it was run: as §1
Trichinella spiralis [5] = assay: Antitrichinellosis activity against Trichinella spiralis larvae at 100 ug/ml after 48 hrs by Campbell's method; how it was run: as §1
Trichinella spiralis [6] = assay: Antitrichinellosis activity against Trichinella spiralis larvae at 200 ug/ml after 48 hrs by Campbell's method; how it was run: as §1
Trichinella spiralis [7] = assay: Antitrichinellosis activity against Trichinella spiralis intestinal phase larvae in mouse at 50 mg/kg, po after 3 days
How it was run: (§2)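 White immature mice each infected with 150 Trichinella larvae, five mice per group. Oral dosing by thin metallic probe into the oesophagus as DMSO solution, once daily for 3 days starting on day 3 after infection. Controls were untreated mice and mice given albendazole at 100 mg/kg. Read-out was microscopic examination of small-intestine contents after autopsy for larvae.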

Trichinella spiralis [8] = assay: Antitrichinellosis activity against Trichinella spiralis intestinal phase larvae in mouse at 100 mg/kg, po after 3 days; how it was run: as §2

| SMILES | Efficacy (Trichinella spiralis [1]) [%] | Efficacy (Trichinella spiralis [2]) [%] | Efficacy (Trichinella spiralis [3]) [%] | Efficacy (Trichinella spiralis [4]) [%] | Efficacy (Trichinella spiralis [5]) [%] | Efficacy (Trichinella spiralis [6]) [%] | Efficacy (Trichinella spiralis [7]) [%] | Efficacy (Trichinella spiralis [8]) [%] |
| --- | --- | --- | --- | --- | --- | --- | --- | --- |
| Cn1c(Nc2nc3ccccc3[nH]2)nc2ccccc21 | 9.1 | 13.5 | 30.2 | 17.2 | 28.3 | 58.3 |  |  |
| CCn1c(Nc2nc3ccccc3[nH]2)nc2ccccc21 | 15.7 | 20 | 38.2 | 25.3 | 38.6 | 65 |  |  |
| CCCn1c(Nc2nc3ccccc3[nH]2)nc2ccccc21 | 12 | 17.6 | 67.7 | 20 | 34.5 | 78 |  |  |
| CCn1c(Nc2nc3ccccc3n2C)nc2ccccc21 | 35.3 | 65.7 | 76.3 | 65.3 | 73 | 84 |  |  |
| CCn1c(Nc2nc3ccccc3n2CC)nc2ccccc21 | 45.8 | 92 | 94 | 66.3 | 97.5 | 98 | 100 | 100 |
| CCCn1c(Nc2nc3ccccc3n2CC)nc2ccccc21 | 42 | 84 | 96 | 46 | 92.1 | 100 | 100 | 100 |
| Cn1c(Nc2nc3ccccc3n2C)nc2ccccc21 | 8.8 | 17.3 | 45.7 | 14 | 18.3 | 67.9 |  |  |
| CCCn1c(Nc2nc3ccccc3n2C)nc2ccccc21 | 33.3 | 73.8 | 80 | 43.4 | 80 | 88.4 |  |  |
| CCCn1c(Nc2nc3ccccc3n2CCC)nc2ccccc21 | 45.9 | 81.2 | 100 | 58.6 | 95.3 | 100 | 100 | 100 |
| CCCSc1ccc2[nH]c(NC(=O)OC)nc2c1 [ALBENDAZOLE] | 10.6 | 10.7 | 13.3 | 14.8 | 15.1 | 17.4 |  | 100 |
